Assays:
OVCAR-3 = assay: Growth inhibition of OVCAR-3 cells; assay type: functional; conditions: Homo sapiens
SK-MEL-5 = assay: Growth inhibition of SK-MEL-5 cells; assay type: functional; conditions: Homo sapiens
DU-145 = assay: Growth inhibition of DU145 cells; assay type: functional; conditions: Homo sapiens
Method in brief: (§1)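 Tested in the NCI 60 human tumour cell line screen, which was run by NCI. The value for each line is the GI50, the concentration giving 50% growth inhibition. Results are also shown as a mean graph across the full panel.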

HOP-92 = assay: Growth inhibition of HOP92 cells; assay type: functional; conditions: Homo sapiens
HCT-116 = assay: Growth inhibition of HCT116 cells; assay type: functional; conditions: Homo sapiens
CAKI-1 = assay: Growth inhibition of CAKI1 cells; assay type: functional; conditions: Homo sapiens; method in brief: as §1
OVCAR-4 = assay: Growth inhibition of OVCAR4 cells; assay type: functional; conditions: Homo sapiens
TK-10 = assay: Growth inhibition of TK10 cells; assay type: functional; conditions: Homo sapiens
SN12C = assay: Growth inhibition of SN12C cells; assay type: functional; conditions: Homo sapiens; method in brief: as §1
[1] = test system: A2780 (human ovarian cancer); assay: Antiproliferative activity against drug-sensitive human A2780 cells
HCC 2998 = assay: Growth inhibition of HCC2998 cells; assay type: functional; conditions: Homo sapiens
EKVX = assay: Growth inhibition of EKVX cells; assay type: functional; conditions: Homo sapiens; method in brief: as §1
786-0 = assay: Growth inhibition of 786-0 cells; assay type: functional; conditions: Homo sapiens
NCI-H23 = assay: Growth inhibition of NCI-H23 cells; assay type: functional; conditions: Homo sapiens
[2] = Growth inhibition of HS 578T cells; assay type: functional; conditions: Homo sapiens
MDA-MB-231 = assay: Growth inhibition of MDA-MB-231/ATCC cells; assay type: functional; conditions: Homo sapiens; method in brief: as §1
KM12 = assay: Growth inhibition of KM12 cells; assay type: functional; conditions: Homo sapiens
M14 = assay: Growth inhibition of M14 cells; assay type: functional; conditions: Homo sapiens; method in brief: as §1
BT-549 = assay: Growth inhibition of BT549 cells; assay type: functional; conditions: Homo sapiens
CCRF-CEM = assay: Growth inhibition of CCRF-CEM cells; assay type: functional; conditions: Homo sapiens; method in brief: as §1
PC-3 = assay: Growth inhibition of PC3 cells; assay type: functional; conditions: Homo sapiens
RPMI-8226 = assay: Growth inhibition of RPMI8226 cells; assay type: functional; conditions: Homo sapiens
ACHN = assay: Growth inhibition of ACHN cells; assay type: functional; conditions: Homo sapiens
U-251 = assay: Growth inhibition of U251 cells; assay type: functional; conditions: Homo sapiens
SNB-75 = assay: Growth inhibition of SNB75 cells; assay type: functional; conditions: Homo sapiens
A498 = assay: Growth inhibition of A498 cells; assay type: functional; conditions: Homo sapiens; method in brief: as §1
[3] = read-out: Log LC50 (the source's name) (converted)

**Q.** Which GI50 (OVCAR-3; read-out: GI50) does the source give for COc1cc(/C=C/c2cc(O)c(CC=C(C)C)c(O)c2)cc2c1O[C@]1(C)C[C@@H](O)[C@@H](O)C(C)(C)[C@H]1C2 [SCHWEINFURTHIN E] here?
**A.** 2200 nM

**Q.** And the CC50 (OVCAR-3; [3])?
**A.** 24000 nM

**Q.** And the TGI (OVCAR-3; read-out: Log TGI (converted))?
**A.** 8320 nM

**Q.** What about the GI50 (OVCAR-3; read-out: pGI50 (converted)) of the same compound?
**A.** 6170 nM

**Q.** And the GI50 (SK-MEL-5)?
**A.** 661 nM

**Q.** And the CC50 (SK-MEL-5; [3])?
**A.** 5620 nM

**Q.** And the TGI (SK-MEL-5; read-out: Log TGI (converted))?
**A.** 2240 nM

**Q.** And the GI50 (DU-145)?
**A.** 468 nM

**Q.** What about the CC50 (DU-145; [3]) of the same compound?
**A.** 72400 nM

**Q.** And the TGI (DU-145; read-out: Log TGI (converted))?
**A.** 14100 nM

**Q.** And the GI50 (HOP-92)?
**A.** 794 nM

**Q.** What about the CC50 (HOP-92; [3]) of the same compound?
**A.** > 100000 nM

**Q.** What about the TGI (HOP-92; read-out: Log TGI (converted)) of the same compound?
**A.** 5130 nM

**Q.** What about the GI50 (HCT-116) of the same compound?
**A.** 20.9 nM

**Q.** And the CC50 (HCT-116; [3])?
**A.** 6920 nM

**Q.** What about the TGI (HCT-116; read-out: Log TGI (converted)) of the same compound?
**A.** 871 nM

**Q.** And the GI50 (CAKI-1; read-out: GI50)?
**A.** < 10 nM

**Q.** What about the CC50 (CAKI-1; [3]) of the same compound?
**A.** 550 nM

**Q.** What about the TGI (CAKI-1; read-out: Log TGI (converted)) of the same compound?
**A.** < 10 nM

**Q.** And the TGI (CAKI-1; read-out: TGI)?
**A.** < 10 nM

**Q.** What about the GI50 (CAKI-1; read-out: pGI50 (converted)) of the same compound?
**A.** < 10 nM

**Q.** And the LC50 (OVCAR-4)?
**A.** > 100000 nM

**Q.** What about the GI50 (OVCAR-4; read-out: GI50) of the same compound?
**A.** 2200 nM

**Q.** And the TGI (OVCAR-4; read-out: Log TGI (converted))?
**A.** 9330 nM

**Q.** What about the GI50 (OVCAR-4; read-out: pGI50 (converted)) of the same compound?
**A.** 575 nM

**Q.** What about the CC50 (TK-10; [3]) of the same compound?
**A.** 18600 nM

**Q.** And the TGI (TK-10; read-out: Log TGI (converted))?
**A.** 2630 nM

**Q.** And the GI50 (SN12C)?
**A.** 2090 nM

**Q.** And the CC50 (SN12C; [3])?
**A.** 34700 nM

**Q.** What about the TGI (SN12C; read-out: Log TGI (converted)) of the same compound?
**A.** 7590 nM

**Q.** And the IC50 [1]?
**A.** 260 nM

**Q.** And the GI50 (HCC 2998)?
**A.** 1020 nM

**Q.** And the CC50 (HCC 2998; [3])?
**A.** 6460 nM

**Q.** What about the TGI (HCC 2998; read-out: Log TGI (converted)) of the same compound?
**A.** 2570 nM

**Q.** What about the GI50 (EKVX) of the same compound?
**A.** 2140 nM

**Q.** And the CC50 (EKVX; [3])?
**A.** > 100000 nM

**Q.** What about the TGI (EKVX; read-out: Log TGI (converted)) of the same compound?
**A.** 28200 nM

**Q.** And the GI50 (786-0)?
**A.** < 10 nM

**Q.** And the CC50 (786-0; [3])?
**A.** 9770 nM

**Q.** And the TGI (786-0; read-out: Log TGI (converted))?
**A.** 1070 nM

**Q.** What about the GI50 (NCI-H23) of the same compound?
**A.** 240 nM

**Q.** And the CC50 (NCI-H23; [3])?
**A.** 13800 nM

**Q.** What about the TGI (NCI-H23; read-out: Log TGI (converted)) of the same compound?
**A.** 2340 nM

**Q.** What about the GI50 [2] of the same compound?
**A.** < 10 nM

**Q.** What about the CC50 [2, 3] of the same compound?
**A.** > 100000 nM

**Q.** What about the TGI ([2]; read-out: Log TGI (converted)) of the same compound?
**A.** 363 nM

**Q.** What about the GI50 (MDA-MB-231) of the same compound?
**A.** 851 nM

**Q.** And the CC50 (MDA-MB-231; [3])?
**A.** 26300 nM

**Q.** And the TGI (MDA-MB-231; read-out: Log TGI (converted))?
**A.** 3470 nM

**Q.** What about the GI50 (KM12) of the same compound?
**A.** 457 nM

**Q.** What about the CC50 (KM12; [3]) of the same compound?
**A.** 9550 nM

**Q.** And the TGI (KM12; read-out: Log TGI (converted))?
**A.** 2240 nM

**Q.** And the GI50 (M14)?
**A.** < 10 nM

**Q.** And the CC50 (M14; [3])?
**A.** 4270 nM

**Q.** What about the TGI (M14; read-out: Log TGI (converted)) of the same compound?
**A.** 288 nM

**Q.** What about the GI50 (BT-549) of the same compound?
**A.** 1510 nM

**Q.** What about the CC50 (BT-549; [3]) of the same compound?
**A.** > 100000 nM

**Q.** And the TGI (BT-549; read-out: Log TGI (converted))?
**A.** 13200 nM

**Q.** And the GI50 (CCRF-CEM)?
**A.** < 10 nM

**Q.** And the CC50 (CCRF-CEM; [3])?
**A.** > 100000 nM

**Q.** And the TGI (CCRF-CEM; read-out: Log TGI (converted))?
**A.** 10000 nM

**Q.** What about the GI50 (PC-3) of the same compound?
**A.** 138 nM

**Q.** What about the CC50 (PC-3; [3]) of the same compound?
**A.** 47900 nM

**Q.** What about the TGI (PC-3; read-out: Log TGI (converted)) of the same compound?
**A.** 9550 nM

**Q.** What about the GI50 (RPMI-8226) of the same compound?
**A.** < 10 nM

**Q.** And the CC50 (RPMI-8226; [3])?
**A.** > 100000 nM

**Q.** And the TGI (RPMI-8226; read-out: Log TGI (converted))?
**A.** 52.5 nM

**Q.** And the GI50 (ACHN)?
**A.** 372 nM

**Q.** What about the CC50 (ACHN; [3]) of the same compound?
**A.** 13200 nM

**Q.** What about the TGI (ACHN; read-out: Log TGI (converted)) of the same compound?
**A.** 3020 nM

**Q.** What about the GI50 (U-251) of the same compound?
**A.** < 10 nM

**Q.** What about the CC50 (U-251; [3]) of the same compound?
**A.** 32400 nM

**Q.** What about the TGI (U-251; read-out: Log TGI (converted)) of the same compound?
**A.** 3980 nM

**Q.** What about the GI50 (SNB-75) of the same compound?
**A.** 1740 nM

**Q.** And the CC50 (SNB-75; [3])?
**A.** > 100000 nM

**Q.** What about the TGI (SNB-75; read-out: Log TGI (converted)) of the same compound?
**A.** 20000 nM

**Q.** And the LC50 (A498)?
**A.** > 100000 nM

**Q.** What about the GI50 (A498; read-out: GI50) of the same compound?
**A.** < 10 nM

**Q.** And the TGI (A498; read-out: Log TGI (converted))?
**A.** < 10 nM

**Q.** What about the TGI (A498; read-out: TGI) of the same compound?
**A.** < 10 nM

**Q.** What about the GI50 (A498; read-out: pGI50 (converted)) of the same compound?
**A.** < 10 nM
